Experimental data taken from ChEMBL document CHEMBL3112425, “Design, synthesis, and structure-activity relationship studies of a potent PACE4 inhibitor” (J Med Chem, 2014).
Square brackets hold non-standard residues; d marks the D form. Peptide text beside a SMILES is read from it. Phe(4-guanidino) = N=C(N)Nc1ccc(C[C@H](N)C(=O)O)cc1; Nle = CCCC[C@H](N)C(=O)O

Experiments:
PC-3 = assay: Cytotoxicity against human PC3 cells up to 350 uM after 72 hrs by MTT assay; format: functional
How it was run: (§1)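 Prostate cancer cells were kept in RPMI 1640 at 37 °C, 5% CO2, with 5% FBS for DU145 and 10% FBS for LNCaP and PC3. After 24 h, medium was changed and peptides added at various concentrations, up to 350 μM. Viability was read by MTT after 72 h treatment. IC50 from dose–response curves, triplicate, mean ± SEM.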

LNCaP = assay: Cytotoxicity against human LNCAP cells after 72 hrs by MTT assay; format: functional, cell-based; how it was run: as §1
DU-145 = assay: Cytotoxicity against human DU145 cells after 72 hrs by MTT assay; format: functional, cell-based; conditions: DU-145, 72 h; how it was run: as §1
[1] = target: T1, Proprotein convertase subtilisin/kexin type 6 (Homo sapiens, UniProt P29122); assay: Inhibition of human recombinant PACE4 expressed in drosophila schneider 2 cells using pyroGlu-Arg-Thr-Lys-Arg-AMC as substrate after 1 hr
T1 sequence (P29122 whole entry): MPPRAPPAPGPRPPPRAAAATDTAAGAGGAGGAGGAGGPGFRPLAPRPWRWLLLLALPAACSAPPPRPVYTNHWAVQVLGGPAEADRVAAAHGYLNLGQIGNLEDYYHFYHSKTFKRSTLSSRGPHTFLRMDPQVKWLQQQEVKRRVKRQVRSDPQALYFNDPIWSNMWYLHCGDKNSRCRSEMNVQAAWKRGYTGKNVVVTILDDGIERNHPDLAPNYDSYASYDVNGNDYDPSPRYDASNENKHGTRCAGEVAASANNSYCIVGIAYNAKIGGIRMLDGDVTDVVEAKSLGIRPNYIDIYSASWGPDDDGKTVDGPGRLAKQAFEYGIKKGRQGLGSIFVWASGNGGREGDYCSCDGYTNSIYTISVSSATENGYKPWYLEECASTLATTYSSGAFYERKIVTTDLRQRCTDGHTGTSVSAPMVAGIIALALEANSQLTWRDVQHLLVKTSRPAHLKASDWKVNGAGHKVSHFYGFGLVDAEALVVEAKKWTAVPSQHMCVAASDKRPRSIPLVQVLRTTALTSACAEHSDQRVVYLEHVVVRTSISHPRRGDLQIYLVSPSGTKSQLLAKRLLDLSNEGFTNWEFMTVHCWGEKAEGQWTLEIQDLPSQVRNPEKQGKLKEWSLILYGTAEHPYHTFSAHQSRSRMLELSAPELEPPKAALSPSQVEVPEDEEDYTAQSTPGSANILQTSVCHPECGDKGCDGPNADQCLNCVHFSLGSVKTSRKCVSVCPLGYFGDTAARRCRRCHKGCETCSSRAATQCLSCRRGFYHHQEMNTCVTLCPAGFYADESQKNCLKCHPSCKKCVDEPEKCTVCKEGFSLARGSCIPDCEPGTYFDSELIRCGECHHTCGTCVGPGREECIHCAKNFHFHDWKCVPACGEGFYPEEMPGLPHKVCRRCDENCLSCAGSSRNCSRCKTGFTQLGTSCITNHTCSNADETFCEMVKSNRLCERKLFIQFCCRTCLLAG
How it was run: (§2)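 Human enzymes were expressed in Drosophila S2 cells and purified. Fluorogenic pyroGlu-RTKR-AMC was used at fixed concentration with varied inhibitor, 37 °C over 1 h. Buffers: furin, 100 mM Hepes pH 7.5, 1 mM CaCl2, 1 mM β-mercaptoethanol, 1.8 mg/mL BSA; PACE4 and PC7, 20 mM Bis-Tris pH 6.5, 1 mM CaCl2, 1.8 mg/mL BSA; PC2, same buffer at pH 5.7. Ki from IC50 (Cheng–Prusoff), or apparent Ki (Morrison) for tight binders. Triplicate, mean ± SD.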

Furin = Furin (Homo sapiens, UniProt P09958); assay: Inhibition of human recombinant furin expressed in drosophila schneider 2 cells using pyroGlu-Arg-Thr-Lys-Arg-AMC as substrate after 1 hr; how it was run: as §2
Sequence of Furin (P09958 whole entry): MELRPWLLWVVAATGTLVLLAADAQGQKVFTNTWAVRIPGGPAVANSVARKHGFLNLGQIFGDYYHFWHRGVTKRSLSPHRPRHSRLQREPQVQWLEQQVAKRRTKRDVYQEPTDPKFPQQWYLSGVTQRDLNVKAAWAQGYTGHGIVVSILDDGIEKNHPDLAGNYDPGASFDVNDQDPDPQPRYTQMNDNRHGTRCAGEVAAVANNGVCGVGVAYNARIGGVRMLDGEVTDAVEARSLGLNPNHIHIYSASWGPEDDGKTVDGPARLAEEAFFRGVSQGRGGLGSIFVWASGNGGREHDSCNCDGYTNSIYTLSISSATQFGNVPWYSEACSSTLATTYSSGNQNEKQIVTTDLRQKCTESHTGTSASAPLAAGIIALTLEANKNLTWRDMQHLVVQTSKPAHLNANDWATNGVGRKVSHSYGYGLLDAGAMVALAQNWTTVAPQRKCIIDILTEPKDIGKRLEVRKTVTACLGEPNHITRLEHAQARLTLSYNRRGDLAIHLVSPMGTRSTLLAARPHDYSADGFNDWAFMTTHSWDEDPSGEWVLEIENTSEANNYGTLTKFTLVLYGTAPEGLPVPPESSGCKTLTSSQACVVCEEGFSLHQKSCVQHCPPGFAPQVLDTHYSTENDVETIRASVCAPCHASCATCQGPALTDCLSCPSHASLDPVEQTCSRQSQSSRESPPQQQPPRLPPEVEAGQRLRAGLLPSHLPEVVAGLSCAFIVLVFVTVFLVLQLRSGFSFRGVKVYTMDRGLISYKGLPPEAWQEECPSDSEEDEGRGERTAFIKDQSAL

[2] = Acute toxicity in human DU145 cells assessed as cell death/lysis at 100 uM after 4 hrs by LDH assay; format: cell-based, DU-145; conditions: read-out: INH
How it was run: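 DU145 cells (RPMI 1640, 5% FBS, 37 °C, 5% CO2) plated; 24 h later peptides added at 100 μM. After 4 h, release of lactate dehydrogenase into the medium was quantified enzymatically with a commercial LDH cytotoxicity kit as the measure of acute membrane damage/lysis.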

Row | SMILES | inhibition (INH) (PC-3) [%] | IC50 (LNCaP) [nM] | IC50 (DU-145) [nM] | Ki [1] [nM] | Ki (Furin) [nM] | cytotoxicity at 4 h, 100 µM [2] [%]
1 | CCCC[C@H](NC(=O)[C@H](CC(C)C)NC(=O)[C@H](CC(C)C)NC(=O)[C@H](CC(C)C)NC(C)=O)C(=O)N[C@@H](CCCNC(=N)N)C(=O)N[C@H](C(=O)N[C@@H](CCCCN)C(=O)N[C@@H](CCCNC(=N)N)C(N)=O)C(C)C (Ac-LLL[Nle]RVKR-NH2) | <50 | 220000 | 110000 | – | – | –
2 | CCCC[C@H](NC(C)=O)C(=O)N[C@@H](CCCC)C(=O)N[C@@H](CCCC)C(=O)N[C@@H](CCCC)C(=O)N[C@@H](CCCNC(=N)N)C(=O)N[C@H](C(=O)N[C@@H](CCCCN)C(=O)N[C@@H](CCCNC(=N)N)C(N)=O)C(C)C | – | – | – | 500 | 2550 | –
3 | CCCC[C@H](NC(=O)[C@H](CC(C)C)NC(=O)[C@H](CC(C)C)NC(=O)[C@H](CC(C)C)NC(C)=O)C(=O)N[C@@H](CCCN=C(N)N)C(=O)N[C@H](C(=O)N[C@@H](CCCCN)C(=O)N[C@@H](CCCN=C(N)N)C(N)=O)C(C)C (Ac-LLL[Nle]RVKR-NH2) | – | – | – | 27 | 560 | < 5
4 | CCCC[C@H](NC(=O)[C@H](CC(C)C)NC(C)=O)C(=O)N[C@@H](CCCC)C(=O)N[C@@H](CC(C)C)C(=O)N[C@@H](CCCN=C(N)N)C(=O)N[C@H](C(=O)N[C@@H](CCCCN)C(=O)N[C@@H](CCCN=C(N)N)C(N)=O)C(C)C (Ac-L[Nle][Nle]LRVKR-NH2) | – | – | – | 170 | 2300 | –
5 | CC(=O)N[C@@H](CC(C)C)C(=O)N[C@H](CC(C)C)C(=O)N[C@@H](CC(C)C)C(=O)N[C@@H](CC(C)C)C(=O)N[C@@H](CCCN=C(N)N)C(=O)N[C@H](C(=O)N[C@@H](CCCCN)C(=O)N[C@@H](CCCN=C(N)N)C(N)=O)C(C)C | – | – | – | 700 | 2800 | –
6 | CCCC[C@H](NC(C)=O)C(=O)N[C@@H](CCCC)C(=O)N[C@@H](CC(C)C)C(=O)N[C@@H](CCCC)C(=O)N[C@@H](CCCN=C(N)N)C(=O)N[C@H](C(=O)N[C@@H](CCCCN)C(=O)N[C@@H](CCCN=C(N)N)C(N)=O)C(C)C | – | – | – | 60 | 1070 | –
7 | CC(=O)N[C@@H](CC(C)C)C(=O)N[C@@H](CC(C)C)C(=O)N[C@H](CC(C)C)C(=O)N[C@@H](CC(C)C)C(=O)N[C@@H](CCCNC(=N)N)C(=O)N[C@H](C(=O)N[C@@H](CCCCN)C(=O)N[C@@H](CCCNC(=N)N)C(N)=O)C(C)C | <50 | 130000 | 190000 | 6260 | 980 | < 5
8 | CC(=O)N[C@@H](CC(C)C)C(=O)N[C@@H](CC(C)C)C(=O)N[C@@H](CC(C)C)C(=O)N[C@H](CC(C)C)C(=O)N[C@@H](CCCNC(=N)N)C(=O)N[C@H](C(=O)N[C@@H](CCCCN)C(=O)N[C@@H](CCCNC(=N)N)C(N)=O)C(C)C | – | – | – | 14000 | 9550 | –
9 | CCCC[C@H](NC(=O)[C@H](CC(C)C)NC(C)=O)C(=O)N[C@@H](CC(C)C)C(=O)N[C@@H](CC(C)C)C(=O)N[C@@H](CCCNC(=N)N)C(=O)N[C@H](C(=O)N[C@@H](CCCCN)C(=O)N[C@@H](CCCNC(=N)N)C(N)=O)C(C)C (Ac-L[Nle]LLRVKR-NH2) | – | – | – | 39 | 980 | –
10 | CCCC[C@H](NC(C)=O)C(=O)N[C@@H](CCCC)C(=O)N[C@@H](CC(C)C)C(=O)N[C@@H](CC(C)C)C(=O)N[C@@H](CCCN=C(N)N)C(=O)N[C@H](C(=O)N[C@@H](CCCCN)C(=O)N[C@@H](CCCN=C(N)N)C(N)=O)C(C)C | – | – | – | 57 | 950 | –
11 | CCCC[C@H](NC(=O)[C@H](CC(C)C)NC(=O)[C@H](CC(C)C)NC(C)=O)C(=O)N[C@@H](CCCC)C(=O)N[C@@H](CCCN=C(N)N)C(=O)N[C@H](C(=O)N[C@@H](CCCCN)C(=O)N[C@@H](CCCN=C(N)N)C(N)=O)C(C)C (Ac-LL[Nle][Nle]RVKR-NH2) | – | – | – | 350 | 2100 | –
12 | CC(=O)N[C@@H](CC(C)C)C(=O)N[C@@H](CC(C)C)C(=O)N[C@@H](CC(C)C)C(=O)N[C@@H](CC(C)C)C(=O)N[C@@H](CCCNC(=N)N)C(=O)N[C@H](C(=O)N[C@@H](CCCCN)C(=O)N[C@@H](Cc1ccc(NC(=N)N)cc1)C(N)=O)C(C)C (Ac-LLLLRVK[Phe(4-guanidino)]-NH2) | – | – | – | 960 | 11000 | –
